Assay results pooled from the literature.
Compare with care: the assays were run in different laboratories.
Target: Vascular endothelial growth factor receptor 2 (KDR, Homo sapiens, UniProt P35968)

The inhibition of `C#Cc1n[nH]c2c(-c3cn([C@@H](C)c4ccccc4)c(=O)[nH]c3=O)cc(F)cc12` is reported as 5.3% (enzyme activity, inhibitor; 0.1 µM).
The remaining binding of `Nc1ncc(-c2nc(N3CCOCC3)nc(N3CCOCC3)n2)c(C(F)F)n1` is reported as 41% (cell-free assay, competition with immobilised ligand; 10 µM).
For `C#Cc1n[nH]c2c(-c3cn([C@@H](C)c4ccccn4)c(=O)[nH]c3=O)cc(F)cc12`, the inhibition was 6.6% (enzyme activity, inhibitor; 0.1 µM).
`Cc1nn(C)cc1-c1nc2c(N3CCN(Cc4ccc(Cl)cc4)CC3)c(Cl)cnc2[nH]1` gave a remaining binding of 12% (binding, competition with immobilised ligand; 1 µM).
With `COc1ccc2c(c1)/C(=C/c1cnc[nH]1)C(=O)N2` the remaining signal was 78.7% (cell-free assay; 0.5 µM).
`Cn1cc(-c2cc(F)cc(N3CCn4c(cc5c4CCCC5)C3=O)c2CO)cc(Nc2ccc(N3CCN(C4COC4)CC3)cn2)c1=O` has an inhibition of 12% (enzyme activity, inhibitor; 0.1 µM).
With `COc1ncccc1-c1cnn2ccc(N3CCN(C(=O)OC(C)C)CC3)nc12` the remaining binding was 100% (binding, competition with immobilised ligand; 1 µM).
The inhibition of `COCc1c(-c2cc3cc(C)cc(OC)c3s2)c2c(N)ncnn2c1CN1CCNC(=O)C1` is reported as 81% (cell-free assay, competition with immobilised ligand; 1 µM).
With `Cn1cncc1[C@](O)(COc1ccc(C#N)cc1-c1ccc(OC(F)(F)F)cc1)c1ccc(C#N)cc1` the remaining binding was 96% (cell-free assay, competition with immobilised ligand; 1 µM).
With `O=c1[nH]c2ccccc2n1C1CCN(Cc2ccc(-c3[nH]c4cc5ncnc5cc4nc3-c3ccccc3)cc2)CC1` the remaining signal was 90.9% (cell-free assay; 0.5 µM).
